Active and inactive are the calls of the source. No cut-off for these calls is given here.
Tests used:
[1] = Inhibition of FAK Tyr397 phosphorylation in dog MDCK cells after 60 mins by Western blot analysis; assay type: cell-based; conditions: Canis lupus familiaris, 1 h
Procedure, shortened: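 MDCK cells treated with increasing inhibitor concentrations, 60 min, as for REF52. Whole-cell lysates immunoblotted for phospho-FAK Tyr397 and total FAK. Phospho-signal normalized to total FAK, and IC50 derived from the concentration series.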

[2] = molecular target: T1, Glycogen synthase kinase-3 beta (Homo sapiens, UniProt P49841); assay: Inhibition of human GSK3-beta
[3] = Inhibition of fibronectin-stimulated cell migration of rat REF52 cells at 1.0 uM pretreated for 30 mins measured after 6 hrs by transwell assay relative to control; assay type: functional
Procedure, shortened: (§1)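 Modified Boyden transwell, 8-μm pores. REF52 cells (1 × 10⁵) pretreated 30 min with inhibitor, which stayed in both chambers. Attractant was 10% FBS in the lower chamber, or membrane underside coated with 1.5 μg/ml fibronectin overnight at 4 °C under serum-free DMEM. Migration 6 h at 37 °C. Underside cells fixed, crystal-violet stained and counted in four fields. Triplicates normalized to untreated control; ANOVA then t-tests.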

Homo sapiens [4] = organism: Homo sapiens; assay: Inhibition of human PKBalpha at 1 uM
Procedure, shortened: (§2)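 Recombinant kinases were screened in a commercial profiling panel with the compound at a single concentration of 1 μM. The read-out is percent inhibition of each enzyme's kinase activity.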

[5] = molecular target: Dual specificity mitogen-activated protein kinase kinase 6 (Homo sapiens) (UniProt P52564); assay: Inhibition of MKK6 at 1 uM
[6] = molecular target: Platelet-derived growth factor receptor beta (Homo sapiens) (UniProt P09619); assay: Inhibition of PDGFRbeta at 1 uM
[7] = molecular target: Cyclin-dependent kinase 7 (Homo sapiens, UniProt P50613); assay: Inhibition of human CDK7/cyclinH/MAT1
[8] = Cell number in rat REF52 cells at 1 uM after 3 days as % of control; conditions: REF52, 72 h
[9] = Inhibition of 10% serum-stimulated cell migration of rat REF52 cells at 10 uM pretreated for 30 mins measured after 6 hrs by transwell assay relative to control; assay type: functional; procedure, shortened: as §1
[10] = molecular target: RAF proto-oncogene serine/threonine-protein kinase (Homo sapiens) (UniProt P04049); assay: Inhibition of human c-RAF at 1 uM
[11] = molecular target: Dual specificity mitogen-activated protein kinase kinase 1 (Homo sapiens) (UniProt Q02750); assay: Inhibition of human MEK1 at 1 uM
[12] = molecular target: Epidermal growth factor receptor (Homo sapiens) (UniProt P00533); assay: Inhibition of human EGFR at 1 uM
[13] = molecular target: Serine/threonine-protein kinase Chk1 (Homo sapiens) (UniProt O14757); assay: Inhibition of CHK1 at 1 uM; procedure, shortened: as §2
[14] = molecular target: RAC-alpha serine/threonine-protein kinase (Homo sapiens) (UniProt P31749); assay: Inhibition of AKT at 1 uM
Focal adhesion kinase 1 [15] = molecular target: T2, Focal adhesion kinase 1 (Homo sapiens, UniProt Q05397); assay: Inhibition of FAK Tyr397 phosphorylation in human A431 cells by ELISA
[16] = molecular target: Mast/stem cell growth factor receptor Kit (Homo sapiens) (UniProt P10721); assay: Inhibition of c-kit at 1 uM
[17] = Inhibition of MKK at 1 uM; procedure, shortened: as §2
[18] = molecular target: Ephrin type-A receptor 2 (Homo sapiens) (UniProt P29317); assay: Inhibition of EphA2 at 1 uM
[19] = molecular target: Cyclin-dependent kinase 2 (Homo sapiens) (UniProt P24941); assay: Inhibition of human CDK2/cyclinA at 1 uM
[20] = molecular target: T1, Glycogen synthase kinase-3 beta; assay: Inhibition of human GSK3-beta at 1 uM; procedure, shortened: as §2
REF52 = assay: Induction of apoptosis in attached rat REF52 cells assessed as histone accumulation after 24 hrs by ELISA; assay type: functional, cell-based
Procedure, shortened: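 Attached cells in serum-containing medium treated with inhibitor at the indicated concentrations, 24 h for REF52 and PC3, 16 h for MDCK, then lysed. Free histones in lysates measured by cell death detection ELISA, in duplicate. Untreated adherent cells were the negative control. Cells suspended 16–24 h in serum-free medium were the positive control. One of three experiments shown.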

Homo sapiens [21] = organism: Homo sapiens; assay: Inhibition of human PKA at 1 uM; procedure, shortened: as §2
[22] = molecular target: Mitogen-activated protein kinase 1 (Homo sapiens) (UniProt P28482); assay: Inhibition of human MAPK1 at 1 uM; procedure, shortened: as §2
[23] = molecular target: Phosphatidylinositol 4,5-bisphosphate 3-kinase catalytic subunit gamma isoform (Homo sapiens) (UniProt P48736); assay: Inhibition of human PI3-Kgamma at 1 uM
[24] = molecular target: Protein kinase C theta type (Homo sapiens) (UniProt Q04759); assay: Inhibition of PKCtheta at 1 uM
NIH3T3 [25] = assay: Inhibition of focal adhesion turnover in wounded mouse NIH3T3 cells expressing GFP-paxillin assessed as average adhesion life-time at 10 uM by TIRF microscopy; assay type: functional
NIH3T3 [26] = assay: Inhibition of focal adhesion turnover in wounded mouse NIH3T3 cells expressing GFP-paxillin assessed as decrease in rate of disassembly by TIRF microscopy; assay type: functional, cell-based
[27] = molecular target: Ephrin type-B receptor 2 (Homo sapiens) (UniProt P29323); assay: Inhibition of EphB2 at 1 uM
Focal adhesion kinase 1 [28] = molecular target: T2, Focal adhesion kinase 1; assay: Inhibition of FAK Tyr397 phosphorylation in human PC3 cells after 60 mins by Western blot analysis
[29] = molecular target: Calcium/calmodulin-dependent protein kinase type IV (Homo sapiens) (UniProt Q16566); assay: Inhibition of human CaMK4 at 1 uM
PC-3 = assay: Cell number in human PC3 cells at 1 uM after 3 days as % of control; conditions: PC-3, 72 h
[30] = molecular target: Protein DBF4 homolog A (Homo sapiens) (UniProt Q9UBU7); assay: Inhibition of ASK at 1 uM
[31] = Inhibition of fibronectin-stimulated cell migration of rat REF52 cells at 10 uM pretreated for 30 mins measured after 6 hrs by transwell assay relative to control; assay type: functional; procedure, shortened: as §1
[32] = Inhibition of ACK at 1 uM; procedure, shortened: as §2

T2 sequence (Q05397 whole entry): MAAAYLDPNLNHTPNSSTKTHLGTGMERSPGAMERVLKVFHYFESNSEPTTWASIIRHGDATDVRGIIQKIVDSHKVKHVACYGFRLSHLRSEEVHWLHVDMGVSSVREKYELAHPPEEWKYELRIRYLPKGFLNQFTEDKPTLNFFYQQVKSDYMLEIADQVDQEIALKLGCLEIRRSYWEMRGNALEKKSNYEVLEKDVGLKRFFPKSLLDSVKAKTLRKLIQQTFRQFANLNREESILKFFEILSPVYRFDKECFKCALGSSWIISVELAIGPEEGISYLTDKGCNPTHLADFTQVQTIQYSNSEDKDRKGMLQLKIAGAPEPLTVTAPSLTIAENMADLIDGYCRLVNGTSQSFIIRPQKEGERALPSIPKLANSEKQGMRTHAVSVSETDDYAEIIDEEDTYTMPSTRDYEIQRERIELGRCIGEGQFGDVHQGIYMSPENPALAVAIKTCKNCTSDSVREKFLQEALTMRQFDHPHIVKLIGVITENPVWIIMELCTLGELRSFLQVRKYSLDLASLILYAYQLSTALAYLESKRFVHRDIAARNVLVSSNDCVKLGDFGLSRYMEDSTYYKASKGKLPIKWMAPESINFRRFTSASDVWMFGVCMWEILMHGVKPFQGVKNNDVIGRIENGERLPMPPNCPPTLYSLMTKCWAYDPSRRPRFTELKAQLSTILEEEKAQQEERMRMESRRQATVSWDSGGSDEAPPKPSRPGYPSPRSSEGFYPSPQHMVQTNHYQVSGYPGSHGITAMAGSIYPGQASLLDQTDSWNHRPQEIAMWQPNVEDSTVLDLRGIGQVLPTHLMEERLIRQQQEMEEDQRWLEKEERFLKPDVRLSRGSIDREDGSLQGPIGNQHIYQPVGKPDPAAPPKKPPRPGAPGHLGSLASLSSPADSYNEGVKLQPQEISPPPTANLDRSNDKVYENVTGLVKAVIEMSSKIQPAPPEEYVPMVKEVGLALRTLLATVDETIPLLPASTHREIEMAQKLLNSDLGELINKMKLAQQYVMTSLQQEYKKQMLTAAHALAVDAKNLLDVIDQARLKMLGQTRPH
Sequence of Platelet-derived growth factor receptor beta (Homo sapiens) (P09619 whole entry): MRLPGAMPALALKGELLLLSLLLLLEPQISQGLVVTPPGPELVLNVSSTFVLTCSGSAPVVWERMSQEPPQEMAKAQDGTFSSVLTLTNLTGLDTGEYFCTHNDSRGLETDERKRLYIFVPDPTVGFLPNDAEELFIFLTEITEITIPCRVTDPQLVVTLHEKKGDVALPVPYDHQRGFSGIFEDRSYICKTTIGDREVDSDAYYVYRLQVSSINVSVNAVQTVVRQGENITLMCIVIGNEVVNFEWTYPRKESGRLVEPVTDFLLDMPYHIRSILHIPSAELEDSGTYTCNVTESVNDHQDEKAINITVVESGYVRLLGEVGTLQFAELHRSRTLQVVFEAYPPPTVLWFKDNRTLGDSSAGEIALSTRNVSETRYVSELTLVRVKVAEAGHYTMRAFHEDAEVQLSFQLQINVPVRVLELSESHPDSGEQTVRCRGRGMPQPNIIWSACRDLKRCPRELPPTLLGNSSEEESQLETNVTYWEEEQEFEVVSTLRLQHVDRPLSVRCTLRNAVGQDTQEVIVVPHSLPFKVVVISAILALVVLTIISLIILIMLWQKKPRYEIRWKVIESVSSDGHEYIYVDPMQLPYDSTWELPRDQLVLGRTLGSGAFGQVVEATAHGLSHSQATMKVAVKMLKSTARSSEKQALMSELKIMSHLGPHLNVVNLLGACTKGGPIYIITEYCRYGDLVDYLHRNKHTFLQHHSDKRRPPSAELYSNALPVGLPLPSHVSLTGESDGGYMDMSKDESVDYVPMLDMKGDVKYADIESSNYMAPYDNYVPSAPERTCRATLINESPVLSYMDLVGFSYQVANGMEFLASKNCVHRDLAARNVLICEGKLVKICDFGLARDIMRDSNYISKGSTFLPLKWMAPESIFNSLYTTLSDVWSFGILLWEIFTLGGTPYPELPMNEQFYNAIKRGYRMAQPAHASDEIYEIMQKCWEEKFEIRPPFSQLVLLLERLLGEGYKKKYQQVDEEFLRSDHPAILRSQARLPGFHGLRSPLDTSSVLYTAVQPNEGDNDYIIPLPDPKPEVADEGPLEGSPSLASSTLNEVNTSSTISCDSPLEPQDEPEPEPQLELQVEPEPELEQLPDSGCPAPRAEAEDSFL
Sequence of RAF proto-oncogene serine/threonine-protein kinase (Homo sapiens) (P04049 whole entry): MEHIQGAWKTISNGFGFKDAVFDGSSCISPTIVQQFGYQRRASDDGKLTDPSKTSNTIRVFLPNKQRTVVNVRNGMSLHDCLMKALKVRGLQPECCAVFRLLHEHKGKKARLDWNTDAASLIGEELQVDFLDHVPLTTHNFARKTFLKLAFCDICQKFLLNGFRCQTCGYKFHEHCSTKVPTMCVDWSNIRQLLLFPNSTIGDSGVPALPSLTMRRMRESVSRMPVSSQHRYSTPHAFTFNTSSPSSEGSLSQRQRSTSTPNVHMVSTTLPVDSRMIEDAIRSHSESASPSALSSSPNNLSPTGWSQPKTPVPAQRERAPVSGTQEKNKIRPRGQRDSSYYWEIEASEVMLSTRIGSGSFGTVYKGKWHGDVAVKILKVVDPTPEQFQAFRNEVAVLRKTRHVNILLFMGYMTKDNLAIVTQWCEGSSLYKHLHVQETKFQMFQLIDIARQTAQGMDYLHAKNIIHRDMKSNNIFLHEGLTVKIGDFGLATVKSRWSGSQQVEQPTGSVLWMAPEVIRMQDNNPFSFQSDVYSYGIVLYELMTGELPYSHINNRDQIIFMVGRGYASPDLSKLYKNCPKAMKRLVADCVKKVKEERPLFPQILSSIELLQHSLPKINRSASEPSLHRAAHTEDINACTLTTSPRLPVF
Sequence of Calcium/calmodulin-dependent protein kinase type IV (Homo sapiens) (Q16566 whole entry): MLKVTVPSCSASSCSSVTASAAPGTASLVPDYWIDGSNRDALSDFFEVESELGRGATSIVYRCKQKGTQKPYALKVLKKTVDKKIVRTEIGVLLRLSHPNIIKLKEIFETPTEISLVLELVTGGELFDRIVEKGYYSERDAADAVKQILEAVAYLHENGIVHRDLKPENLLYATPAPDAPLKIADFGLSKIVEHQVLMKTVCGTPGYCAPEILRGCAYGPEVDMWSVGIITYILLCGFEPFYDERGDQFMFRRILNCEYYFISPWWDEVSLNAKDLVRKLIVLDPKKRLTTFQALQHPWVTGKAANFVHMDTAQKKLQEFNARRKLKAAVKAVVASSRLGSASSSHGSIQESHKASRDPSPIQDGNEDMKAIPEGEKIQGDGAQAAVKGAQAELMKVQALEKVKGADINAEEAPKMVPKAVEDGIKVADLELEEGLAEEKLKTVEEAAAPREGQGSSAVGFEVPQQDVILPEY
Sequence of RAC-alpha serine/threonine-protein kinase (Homo sapiens) (P31749 whole entry): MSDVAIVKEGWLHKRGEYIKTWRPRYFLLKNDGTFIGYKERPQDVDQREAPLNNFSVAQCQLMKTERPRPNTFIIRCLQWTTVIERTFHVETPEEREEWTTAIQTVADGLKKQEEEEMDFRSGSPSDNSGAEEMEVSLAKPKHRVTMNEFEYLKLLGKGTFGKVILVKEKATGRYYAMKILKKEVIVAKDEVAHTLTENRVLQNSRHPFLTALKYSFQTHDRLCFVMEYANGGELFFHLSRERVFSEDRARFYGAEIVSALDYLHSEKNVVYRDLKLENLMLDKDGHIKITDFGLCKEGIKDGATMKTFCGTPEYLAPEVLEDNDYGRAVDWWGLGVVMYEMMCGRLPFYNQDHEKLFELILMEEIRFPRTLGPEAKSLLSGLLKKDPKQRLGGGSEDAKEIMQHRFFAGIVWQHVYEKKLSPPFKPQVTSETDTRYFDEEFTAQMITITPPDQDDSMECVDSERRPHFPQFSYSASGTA
Sequence of Protein kinase C theta type (Homo sapiens) (Q04759 whole entry, looked up): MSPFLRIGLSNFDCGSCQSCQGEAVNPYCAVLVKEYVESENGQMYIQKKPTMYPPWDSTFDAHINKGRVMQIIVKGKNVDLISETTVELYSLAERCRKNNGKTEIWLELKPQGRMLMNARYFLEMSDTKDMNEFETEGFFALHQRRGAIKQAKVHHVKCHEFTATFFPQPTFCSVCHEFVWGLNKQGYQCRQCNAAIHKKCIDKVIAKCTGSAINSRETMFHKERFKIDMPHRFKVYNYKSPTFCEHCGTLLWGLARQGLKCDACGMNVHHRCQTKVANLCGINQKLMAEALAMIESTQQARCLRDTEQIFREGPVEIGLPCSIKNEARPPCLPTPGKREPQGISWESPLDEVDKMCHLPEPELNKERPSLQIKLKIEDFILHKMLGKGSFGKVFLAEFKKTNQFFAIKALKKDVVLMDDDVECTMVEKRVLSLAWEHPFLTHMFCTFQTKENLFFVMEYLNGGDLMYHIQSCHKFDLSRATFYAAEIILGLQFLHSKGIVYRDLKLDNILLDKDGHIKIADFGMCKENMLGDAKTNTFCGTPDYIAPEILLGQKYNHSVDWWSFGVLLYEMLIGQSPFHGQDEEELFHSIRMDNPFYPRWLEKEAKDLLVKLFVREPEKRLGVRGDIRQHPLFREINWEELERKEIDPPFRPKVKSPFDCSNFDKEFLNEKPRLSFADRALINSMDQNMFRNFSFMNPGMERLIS
Sequence of Dual specificity mitogen-activated protein kinase kinase 1 (Homo sapiens) (Q02750 whole entry): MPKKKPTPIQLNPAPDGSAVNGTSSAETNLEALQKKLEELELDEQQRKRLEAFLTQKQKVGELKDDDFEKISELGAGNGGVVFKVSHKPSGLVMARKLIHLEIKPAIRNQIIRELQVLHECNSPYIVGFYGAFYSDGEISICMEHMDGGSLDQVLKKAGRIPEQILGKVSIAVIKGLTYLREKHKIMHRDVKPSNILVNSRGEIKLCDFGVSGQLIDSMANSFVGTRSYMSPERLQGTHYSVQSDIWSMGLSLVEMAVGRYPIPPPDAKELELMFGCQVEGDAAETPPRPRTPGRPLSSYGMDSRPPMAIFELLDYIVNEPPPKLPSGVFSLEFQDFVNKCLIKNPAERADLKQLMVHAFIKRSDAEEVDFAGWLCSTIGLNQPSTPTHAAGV

CS(=O)(=O)c1cccc(CNc2nc(Nc3ccc4c(c3)CCC(=O)N4)ncc2C(F)(F)F)c1
IC50 [1]: 500 nM | IC50 [2]: > 1000 nM | Activity [3]: 2.2 | inhibition (Homo sapiens [4]): 13% | inhibition [5]: 16% | inhibition [6]: 2% | IC50 [7]: 197 nM | level, % of control at 1 µM [8]: 141% | Activity [9]: 0.3 | inhibition [10]: 0% | inhibition [11]: 20% | inhibition [12]: 0% | inhibition [13]: 13% | inhibition [14]: 0% | IC50 (Focal adhesion kinase 1 [15]): 11 nM | inhibition [16]: 25% | inhibition [17]: 48% | inhibition [18]: 15% | inhibition [19]: 50% | inhibition [20]: 64% | Activity (REF52): inactive | inhibition (Homo sapiens [21]): 0% | inhibition [22]: 48% | inhibition [23]: 0% | inhibition [24]: 36% | Time (NIH3T3 [25]): 42 min | Activity (NIH3T3 [26]): Active | inhibition [27]: 11% | IC50 (Focal adhesion kinase 1 [28]): 100 nM | inhibition [29]: 0% | level, % of control at 1 µM (PC-3): 109% | inhibition [30]: 1% | Activity [31]: 0.5 | inhibition [32]: 29%

— ChEMBL document CHEMBL1156453, “Cellular characterization of a novel focal adhesion kinase inhibitor” (J Biol Chem, 2007)
